From ChEMBL document CHEMBL1123929, “Investigation of peripheral cholecystokinin receptor heterogeneity by cyclic and related linear analogues of CCK26-33: synthesis and biological properties” (J Med Chem, 1987) come the findings set out here.

Non-standard residues stand in square brackets, D forms with d. Residues, ends and D or L forms follow the SMILES beside them. *: point of attachment. sY = N[C@@H](Cc1ccc(OS(=O)(=O)O)cc1)C(=O)O; Nle = CCCC[C@H](N)C(=O)O; Boc = CC(C)(C)OC(=O)*

Broadly, the Ki is a dissociation constant, usually derived from enzyme kinetics or from competition with a known ligand. Low readings indicate a stronger hold on the target, high ones a looser hold on the target. In general, EC50 refers to the concentration needed to bring the measured effect to its halfway point. Low readings indicate an effect from little substance, high ones a need for much substance.

Test [1] concerns the target T1, Cholecystokinin receptor type A (Rattus norvegicus, UniProt P30551).
T1 sequence (P30551 whole entry): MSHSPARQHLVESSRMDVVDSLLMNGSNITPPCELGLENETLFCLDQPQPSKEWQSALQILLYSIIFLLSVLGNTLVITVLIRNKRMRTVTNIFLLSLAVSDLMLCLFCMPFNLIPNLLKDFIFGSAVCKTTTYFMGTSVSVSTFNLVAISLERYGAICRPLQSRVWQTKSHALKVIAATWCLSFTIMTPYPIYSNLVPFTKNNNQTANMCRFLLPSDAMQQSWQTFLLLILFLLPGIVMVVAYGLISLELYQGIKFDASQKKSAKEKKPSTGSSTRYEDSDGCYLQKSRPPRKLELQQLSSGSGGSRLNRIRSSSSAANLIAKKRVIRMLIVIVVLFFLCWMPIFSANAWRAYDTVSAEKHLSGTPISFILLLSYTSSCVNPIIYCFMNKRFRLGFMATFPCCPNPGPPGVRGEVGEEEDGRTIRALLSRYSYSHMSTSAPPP
Description: Evaluated for binding affinity measured by inhibiting [3H]Boc[Nle28,31]CCK27-33 specific binding to Cholecystokinin receptor in rat pancreas membranes at a KD concentration of 4.4 nM. The format is cell membranes, Membrane.

Test [2] addresses T2, Cholecystokinin receptor (Mus musculus, UniProt O08786+P56481).
T2 sequence (O08786 whole entry): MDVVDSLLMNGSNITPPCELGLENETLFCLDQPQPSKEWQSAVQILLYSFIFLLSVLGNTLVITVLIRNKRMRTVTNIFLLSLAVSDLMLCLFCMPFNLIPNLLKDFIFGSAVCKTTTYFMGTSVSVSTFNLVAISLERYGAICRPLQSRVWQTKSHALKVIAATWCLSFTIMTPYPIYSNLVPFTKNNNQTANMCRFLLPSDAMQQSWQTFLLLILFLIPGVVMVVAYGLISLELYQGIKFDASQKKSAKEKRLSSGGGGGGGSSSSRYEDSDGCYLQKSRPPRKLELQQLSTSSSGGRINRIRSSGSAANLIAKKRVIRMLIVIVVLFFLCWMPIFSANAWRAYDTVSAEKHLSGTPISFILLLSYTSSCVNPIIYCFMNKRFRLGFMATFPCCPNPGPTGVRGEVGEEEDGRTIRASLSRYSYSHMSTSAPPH
T2 sequence (P56481 whole entry): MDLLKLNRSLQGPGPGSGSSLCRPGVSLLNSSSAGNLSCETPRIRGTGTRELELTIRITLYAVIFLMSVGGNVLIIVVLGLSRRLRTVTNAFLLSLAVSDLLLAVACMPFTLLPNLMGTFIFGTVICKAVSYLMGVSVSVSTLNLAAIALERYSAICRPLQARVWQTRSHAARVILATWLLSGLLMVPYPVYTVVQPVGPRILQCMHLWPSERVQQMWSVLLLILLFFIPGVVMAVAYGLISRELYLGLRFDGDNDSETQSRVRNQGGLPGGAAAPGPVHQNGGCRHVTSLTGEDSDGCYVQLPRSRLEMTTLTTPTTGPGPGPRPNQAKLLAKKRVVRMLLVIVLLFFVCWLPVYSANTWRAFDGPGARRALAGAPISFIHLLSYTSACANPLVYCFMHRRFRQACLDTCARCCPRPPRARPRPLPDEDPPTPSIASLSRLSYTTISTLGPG
Description: Binding affinity measured by inhibiting [3H]Boc[Nle28,31]CCK27-33 specific binding to Cholecystokinin receptor in mouse brain membranes at a KD concentration of 0.19 nM. The format is cell membranes, Membrane.

For test [3], the species on record is Rattus norvegicus. Description: Evaluated for agonist activity measured as amylase secretion by rat pancreas. It is filed as functional. An outline of the steps: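 Rat pancreas fragments stimulated with peptide (Na salt form). Amylase released into the medium was measured with Phadebas reagent by the Ceska method. EC50 was taken from concentration–response curves. Results are means of three separate experiments, each value in triplicate.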

Test [4] is filed under the species Cavia porcellus. In words: Evaluated for contractile activities of guinea pig ileum for agonistic activity. The format is functional. An outline of the steps:
(§1)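 Isolated guinea pig ileum contraction by the Hutchinson and Dockray method, with atropine present (1.5 mg/L). Agonism was tested by direct contraction. Antagonism was tested against contraction evoked by 3 × 10⁻⁹ M CCK8. Peptides were used as Na salts. Values are mean ± SEM of three separate experiments.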

For test [5], the species on record is Cavia porcellus. Description: Evaluated for contractile activities of guinea pig ileum for antagonistic activity (contraction induced by 3, 10e -9M of CCK-8). It is filed as functional. The essentials: as §1

Take `CCCC[C@H](NC(=O)[C@H](Cc1c[nH]c2ccccc12)NC(=O)[C@@H](CCCCN)NC(=O)[C@H](CCCC)NC(=O)[C@H](Cc1ccc(OS(=O)(=O)O)cc1)NC(=O)[C@H](CC(=O)O)NC(=O)OC(C)(C)C)C(=O)N[C@@H](CC(=O)O)C(=O)N[C@@H](Cc1ccccc1)C(N)=O`: the Ki is 340 nM in test [1] and 3e-07 M in test [2]. In addition, the values for the EC50 in test [3], in test [4] and in test [5] were 40 nM, over 10000 nM and 15000 nM, respectively.

On to `CCCC[C@H](NC(=O)[C@H](Cc1c[nH]c2ccccc12)NC(=O)[C@@H](CCCCN)NC(=O)[C@H](CCCC)NC(=O)[C@H](Cc1ccc(OS(=O)(=O)O)cc1)NC(=O)[C@H](CC(=O)O)NC(=O)OC(C)(C)C)C(=O)N[C@@H](CC(=O)O)C(N)=O`, for which the values for the inhibition constant Ki in test [1] and in test [2] were over 10000 nM and over 1e-05 M, respectively. The EC50 is over 100000 nM in test [3], over 10000 nM in test [4] and over 10000 nM in test [5].

`CCCC[C@H](NC(=O)[C@H](Cc1c[nH]c2ccccc12)NC(=O)[C@H]1CCCCNC(=O)C[C@H](NC(=O)OC(C)(C)C)C(=O)N[C@@H](Cc2ccc(OS(=O)(=O)O)cc2)C(=O)N[C@@H](CCCC)C(=O)N1)C(=O)N[C@@H](CC(=O)O)C(N)=O`: the figures for the Ki in test [1] and in test [2] were over 10000 nM and over 0.00001 M, respectively. The figures for the EC50 in test [3], in test [4] and in test [5] were over 1000 nM, over 10000 nM and over 10000 nM, respectively.

Take `CCCC[C@H](NC(=O)[C@H](Cc1ccc(OS(=O)(=O)O)cc1)NC(=O)OC(C)(C)C)C(=O)NCC(=O)N[C@@H](Cc1c[nH]c2ccccc12)C(=O)N[C@@H](CCCC)C(=O)N[C@@H](CC(=O)O)C(=O)N[C@@H](Cc1ccccc1)C(N)=O` (Boc-[sY][Nle]GW[Nle]DF-NH2): the Ki in test [2] is reported as 1.91e-10 M. Moreover, the values for the EC50 in test [3] and in test [4] were 2.8 nM and 3.2 nM, respectively.

Consider `CSCC[C@H](NC(=O)[C@H](Cc1ccc(OS(=O)(=O)O)cc1)NC(=O)[C@@H](N)CC(=O)O)C(=O)NCC(=O)N[C@@H](Cc1c[nH]c2ccccc12)C(=O)N[C@@H](CCSC)C(=O)N[C@@H](CC(=O)O)C(=O)N[C@@H](Cc1ccccc1)C(N)=O` [SINCALIDE], for which, in test [2], the inhibition constant (Ki) is reported as 4.91e-10 M. Moreover, the EC50 in test [3] turned out to be 1 nM; in test [4], 2 nM.
